Compounds with a hit are over-represented: about 5.4% of the library has one in this group of screens.
PLAP activator: human PLAP activation. P05187. purified PLAP enzyme, luminescent substrate read-out; hits give high values. activation fold at 20 µM. 1.2% of 96,000 active. AID 696; in the data active = activation fold above about 2
E coli WT exp: E. coli BW25113 growth inhibition, expanded screen; OD600 absorbance; growth inhibition, % at 100 µM; 0.15% of 98,000 active;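 active = growth inhibition above about 50% at one test dose, limit read from the data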;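 also: growth measured after 20 h incubation at 37 °C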
tolC growth inh: growth inhibitors of E. coli BW25113 tolC mutant | OD615 | growth inhibition, % at 10 µM (by protocol) | 2.2% of 65,000 active;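 active = growth inhibition at or above a cutoff equal to the mean over every tested compound plus 3 SD, cut at about 60% in these data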;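 also: growth measured after 20 h incubation at 37 °C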
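Doses: one dose of 10 µM final / Material: E. coli BW25113 ΔtolC::kan, tolC deletion mutant strain / Buffer or medium: LB with kanamycin 50 µg/mL / Evaluation: percent growth inhibition / Detection: optical density read at 615 nm / Incubation: 37 °C, 20 h exposure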
PostGolgi yeast: growth inhibition of a yeast mutant, post-Golgi transport screen | inhibition, % at 10 µM | 0.9% of 98,000 active | post-Golgi transport phenotypic cell assay;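 also: yeast cells grown in 1536-well plates; yeast grown about 18 h at 30C before absorbance read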
HePTP inhibitor: blocks human HePTP tyrosine phosphatase; P35236; recombinant HePTP phosphatase activity, OD absorbance; inhibition, % at 20 µM; 0.64% of 110,000 active; AID 521; in the data active = inhibition above about 50%
Target sequence (P35236 whole entry, looked up): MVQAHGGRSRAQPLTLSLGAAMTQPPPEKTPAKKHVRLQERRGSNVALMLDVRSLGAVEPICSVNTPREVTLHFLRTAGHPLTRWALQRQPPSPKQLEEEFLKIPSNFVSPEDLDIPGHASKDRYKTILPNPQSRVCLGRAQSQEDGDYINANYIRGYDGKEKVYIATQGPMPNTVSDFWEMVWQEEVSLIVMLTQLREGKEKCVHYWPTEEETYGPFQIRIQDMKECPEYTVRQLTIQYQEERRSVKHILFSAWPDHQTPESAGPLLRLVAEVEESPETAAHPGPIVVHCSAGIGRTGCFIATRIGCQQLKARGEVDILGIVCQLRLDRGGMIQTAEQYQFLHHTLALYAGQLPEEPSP
PostGolgi ctrl: growth of the yeast control strain, post-Golgi counter-screen; efflux-deficient yeast background strain, growth absorbance A615, 16 h; inhibition, % at 10 µM; 5% of 98,000 active; AID 738
Hits are given with their value; – = inactive; · = not tested or not shown. Rule as the data show it, unless noted: active = inhibition above about 30%; inactive = the rest.

SMILES	PLAP activator	E coli WT exp	tolC growth inh	PostGolgi yeast	HePTP inhibitor	PostGolgi ctrl
Cc1cc(Cl)ccc1N(CC(=O)N=Nc1c(O)[nH]c2ccccc12)S(C)(=O)=O	2.1	–	·	–	·	–
Cc1ccc(-c2nnc(CSc3nnc(COc4ccccc4)n3-c3ccc(C)cc3)o2)cc1	–	–	–	–	–	34
Cc1cc([N+](=O)[O-])ccc1NC(=S)NC(=O)Cc1ccccc1	–	–	·	–	·	30
COc1ccc(-c2noc(CCC(=O)N(C)c3cccc(C)c3)n2)cc1	–	–	68	–	–	–
COc1ccc(-c2cnc(NC(=O)/C=C/c3cccs3)s2)cc1	·	·	·	·	–	·
CCSc1nnc(NC(=O)c2cccc([N+](=O)[O-])c2)s1	·	·	·	·	–	·
Fc1ccc(-n2c(Cc3ccccc3)nnc2SCc2nc(-c3cccs3)no2)cc1	–	–	69.6	–	–	33.5
CCCc1cc(C(=O)OC)c(NC(=O)c2ccc(OCC(C)C)cc2)s1	·	·	·	·	–	·
Cc1cc(C)n(CC(O)Cn2c3ccccc3c3ccccc32)n1 (stereo not given)	–	–	·	–	–	–
Cc1ccccc1OCC(=O)NCCN1CCCC1	–	–	–	–	–	34.9
CCOC(=O)CSc1nnc(CSc2nc3sc4c(c3c(=O)[nH]2)CCC4)n1-c1ccccc1	2	–	·	–	·	–
Cc1cc2oc(C(=O)NCc3ccncc3)c(C)c2cc1C	–	–	–	–	–	36
Clc1ccc(-c2nc3cnccn3c2NC2CCCC2)cc1	–	–	·	–	·	31
CCC(CC)C(=O)Nc1cc(C)c2c(=O)oc3ccccc3c2n1	–	–	–	–	–	33.9
N#CC(C#N)=NNc1ccc(O)c(C(=O)O)c1	·	·	·	·	69	·
Cc1cc(-c2ccc(/C=C3\Sc4ccccc4C3=O)o2)cc([N+](=O)[O-])c1C	·	·	·	·	–	·
COc1ccc(/C(N)=N/OC(=O)COc2ccccc2)cc1	·	·	·	·	–	·
CN1CCN(/N=C/C(Br)=C\c2ccccc2)CC1	·	·	·	·	–	·
Cc1ccc2[nH]c(C(=O)O)c(NC(=O)CN3CCN(c4cccc(C)c4C)CC3)c2c1	–	–	95.7	–	–	–
Oc1cccc(/C=N/Nc2nc(N3CCCC3)nc(N3CCCC3)n2)c1	·	·	·	·	–	·
COc1ccc(OC)c(Nc2nc(-c3sc(C)nc3C)cs2)c1	2.1	–	–	–	–	48
COc1ccc(OC)c(Nc2nc(-c3sc(NC(=O)C(C)(C)C)nc3C)cs2)c1	–	–	·	–	·	–
Cc1cccc(NC(=O)c2ccccc2O)c1C	–	–	–	–	–	–
CCCc1ccc(-c2cc(C(=O)N/N=C/c3ccc([N+](=O)[O-])o3)c3ccccc3n2)cc1	–	–	·	–	·	32
Cc1cc(Cl)ccc1OC(C)C(=O)NCc1cccnc1 (stereo not given)	·	·	·	·	–	·
SMILES	PLAP activator	E coli WT exp	tolC growth inh	PostGolgi yeast	HePTP inhibitor	PostGolgi ctrl
c1nc(N2CCCCC2)c2[nH]cnc2n1	–	–	–	–	–	–
O=C1C(=O)N(Cc2ccco2)C(c2cccc(Cl)c2)/C1=C(\O)c1ccc2c(c1)OCCO2 (stereo not given)	·	–	69.7	–	–	–
O=C(Nc1ccc(N2CCN(C(=O)c3ccco3)CC2)c(Cl)c1)c1cc2ccccc2o1	–	–	–	–	–	–
CCOC(=O)/C(C#N)=N\Nc1ccc(C(N)=O)cc1	·	·	·	·	–	·
CCOC(=O)c1ccc(NC(=O)c2cccc([N+](=O)[O-])c2C)cc1	·	·	·	·	–	·
Cc1cc(C)n(CC(O)CN2c3ccccc3Sc3ccccc32)n1 (stereo not given)	–	–	–	–	–	43.2
CC(C)(C)c1ccc(-c2n[nH]c(=S)n2C2CCCC2)cc1	–	–	·	–	·	59
CC(Sc1n[nH]c(N)n1)C(=O)C12CC3CC(CC(C3)C1)C2 (stereo not given)	2	–	·	–	·	–
COC(=O)/C=C1\S/C(=N/NC(=O)c2ccccc2)NC1=O	2.5	–	·	–	·	–
Cc1ccc(C)n1-c1ccc(Cl)cc1C(=O)O	·	·	·	·	102	·
CCN(CC)CCSc1nc(O)c(Cc2ccccc2)c(=O)[nH]1	·	·	·	·	–	·
COC(=O)c1ccccc1NC(=O)c1ccc(-c2ccccc2)cc1	·	·	·	·	–	·
O=C(CCl)c1ccc(Cc2ncc(C(F)(F)F)cc2Cl)s1	–	–	·	85.6	·	–
Clc1ccc(CSc2nnc(CNc3cccc(Cl)c3)o2)cc1	–	–	·	–	·	45.3
CCN(CC)S(=O)(=O)c1cc(C(=O)Nc2ccc(C)cc2)ccc1C	·	·	·	·	–	·
COc1ccc(Cn2c(=O)oc3ccc(C)cc32)cc1OC	–	–	–	–	–	–
O=C(O)CN1C(=O)/C(=C2\SC(=S)N(/N=C/c3cc([N+](=O)[O-])ccc3O)C2=O)c2ccccc21	·	·	·	·	102.3	·
Brc1ccc(C2C3=C(Nc4ncnn42)c2ccccc2OC3c2ccncc2)cc1 (stereo not given)	–	–	·	–	·	40
COc1ccc(CCN2C(=O)CSC2c2ccc([N+](=O)[O-])cc2)cc1OC (stereo not given)	·	·	·	·	104	·
Nc1c(C(=O)NC2CC2)c2nc3ccccc3nc2n1-c1ccc2c(c1)OCO2	–	–	–	–	–	–
Cc1cc(C)c(NS(=O)(=O)c2cc(C)ccc2C)c(C)c1	·	·	·	·	–	·
O=[N+]([O-])c1nn(-c2ccc3c(c2)OCCO3)n(O)c1=NCc1ccccc1Cl	–	–	·	–	·	44
CC1(C)Cc2c(sc(NC(=O)c3ccc(Cl)cc3)c2C#N)CO1	·	·	·	·	–	·
O=C1c2ccccc2C(=O)c2c(NCCO)ccc(NCCO)c21	·	·	·	·	–	·
CCCCC(CC)CN1C(=O)/C(=C/c2ccncc2)SC1=S (stereo not given)	–	–	·	–	·	31.8
SMILES	PLAP activator	E coli WT exp	tolC growth inh	PostGolgi yeast	HePTP inhibitor	PostGolgi ctrl
Cc1ccccc1NC(=O)c1cccc(S(=O)(=O)NC2CCCCC2)c1	·	·	·	·	–	·
COC(=O)c1c(C)oc2ccc(OC(=O)c3cccs3)cc12	–	–	84	–	–	–
CCc1c(C)nc2[nH]nc(-c3ccccc3OC)n2c1=O	·	·	·	·	–	·
CCCc1cc(=O)[nH]c(SCC(=O)NC(=O)c2ccccc2)n1	–	–	·	–	–	32
O=c1c(Cc2ccc(Cl)cc2Cl)c(O)ccn1Cc1ccc(Cl)cc1	–	–	·	–	·	62
CC(=O)N1CCCc2cc(S(=O)(=O)Nc3ccc4c(c3)OCO4)ccc21	–	–	–	–	–	33.4
O=C1c2ccccc2C(Nc2ccc3c(c2)OCCO3)N1c1ccc(Cl)cn1 (stereo not given)	–	–	–	–	–	35
Cc1ccc(-c2ccccc2)n1-c1ccc(Cl)c(C(=O)O)c1	·	·	·	·	–	·
